Experimental data of several laboratories.

COc1ccccc1C(=O)C#Cc1ccc(F)c(F)c1 — activity vs control (Pseudomonas aeruginosa; microbial growth, absorbance; 100 µM, 24 h): 83%
CN(C)c1cc(NC(=O)Cc2ccccn2)c(O)c2c1C[C@H]1C[C@H]3[C@H](N(C)C)C(O)=C(C(N)=O)C(=O)[C@@]3(O)C(O)=C1C2=O — IC50 (Mycobacteroides abscessus; microbial growth, resazurin; ATCC19977): 0.67 µg/mL
O=C(NO)c1ccc(CNc2nc3cccc(-c4ccc5c(c4)OCO5)n3n2)cc1 — GI50 (DU-145; cell growth or viability, SRB): 470 nM
C=C(F)C(=O)N1CCN(c2nc(OC[C@@H]3CCCN3C)nc3c2CCN(c2cccc4cccc(Cl)c24)C3)C[C@@H]1CC#N — IC50 (MIA PaCa-2; cell growth or viability, ATP luminescence; 3D culture): 2.51 nM
Cc1ccccc1C(=O)C#Cc1ccc(F)c(F)c1 — activity vs control (Pseudomonas aeruginosa; microbial growth, absorbance; 10 µM, 24 h): 101%
O=C(O)CO/N=c1\cc2n(-c3ccc(Cl)cc3)c3ccccc3nc-2cc1Nc1ccc(Cl)cc1 — MIC (Mycobacteroides abscessus; microbial growth; clinical isolate): > 30 µM
CN(C)c1cc(NC(=O)c2ccccc2)c(O)c2c1C[C@H]1C[C@H]3[C@H](N(C)C)C(O)=C(C(N)=O)C(=O)[C@@]3(O)C(O)=C1C2=O — IC50 (Mycobacteroides abscessus; microbial growth, resazurin; ATCC19977): 13.8 µg/mL
COc1ccc(C(=O)C#Cc2ccc(O)c(OC)c2)cc1 — activity vs control (Pseudomonas aeruginosa; microbial growth, absorbance; 10 µM, 24 h): 95%
C=CC(=O)NC1CCN(c2ncc3ncnc(Nc4ccc(Oc5ccc6c(c5)ncn6C)c(C)c4)c3n2)CC1 — EC50 (ONS-76; cell growth or viability): 483 nM
CN(C)c1cc(NC(=O)CCc2cccnc2)c(O)c2c1C[C@H]1C[C@H]3[C@H](N(C)C)C(O)=C(C(N)=O)C(=O)[C@@]3(O)C(O)=C1C2=O — IC50 (Mycobacteroides abscessus; microbial growth, resazurin; ATCC19977): 5.63 µg/mL
CCOC(=O)CNC(=O)CO/N=c1\cc2n(-c3ccc(Cl)cc3)c3ccccc3nc-2cc1Nc1ccc(Cl)cc1 — MIC (Mycobacteroides abscessus; microbial growth; clinical isolate): > 30 µM
OC(C#Cc1ccc(F)c(F)c1)c1cccc(Cl)c1 (stereo not shown) — activity vs control (Pseudomonas aeruginosa; microbial growth, absorbance; 10 µM, 24 h): 96%
CN(C)c1cc(NC(=O)Cc2ccn(C)n2)c(O)c2c1C[C@H]1C[C@H]3[C@H](N(C)C)C(O)=C(C(N)=O)C(=O)[C@@]3(O)C(O)=C1C2=O — IC50 (Mycobacteroides abscessus; microbial growth, resazurin; ATCC19977): 0.86 µg/mL
C[C@H](NC(=O)CO/N=c1\cc2n(-c3ccc(Cl)cc3)c3ccccc3nc-2cc1Nc1ccc(Cl)cc1)C(=O)O — MIC (Mycobacteroides abscessus; microbial growth; clinical isolate): > 30 µM
CCCCC[C@H](O)CC(=O)CCc1ccc(O)c(OC)c1 — activity vs control (Pseudomonas aeruginosa; microbial growth, absorbance; 10 µM, 24 h): 99%
CN(C)c1cc(NC(=O)CCc2ccccc2)c(O)c2c1C[C@H]1C[C@H]3[C@H](N(C)C)C(O)=C(C(N)=O)C(=O)[C@@]3(O)C(O)=C1C2=O — IC50 (Mycobacteroides abscessus; microbial growth, resazurin; ATCC19977): 8.87 µg/mL
O=C(C#Cc1ccc(F)c(F)c1)c1ccccc1 — activity vs control (Pseudomonas aeruginosa; microbial growth, absorbance; 10 µM, 24 h): 94%
C=CCO/N=c1\cc2n(-c3ccc(Cl)cc3)c3ccccc3nc-2cc1Nc1ccc(Cl)cc1 — MIC (Mycobacteroides abscessus; microbial growth; clinical isolate): > 30 µM
CN(C)c1cc(NC(=O)Cc2cccnn2)c(O)c2c1C[C@H]1C[C@H]3[C@H](N(C)C)C(O)=C(C(N)=O)C(=O)[C@@]3(O)C(O)=C1C2=O — IC50 (Mycobacteroides abscessus; microbial growth, resazurin; ATCC19977): 1.67 µg/mL
OC(C#Cc1ccc(F)c(F)c1)c1ccccc1 (stereo not shown) — activity vs control (Pseudomonas aeruginosa; microbial growth, absorbance; 100 µM, 24 h): 97%
C[C@H](NC(=O)CO/N=c1\cc2n(-c3ccc(Cl)cc3)c3ccccc3nc-2cc1Nc1ccc(Cl)cc1)C(=O)OC(C)(C)C — MIC (Mycobacteroides abscessus; microbial growth; clinical isolate): > 30 µM
CN(C)c1cc(CNCC(C)(C)C)c(O)c2c1C[C@H]1C[C@H]3[C@H](N(C)C)C(O)=C(C(N)=O)C(=O)[C@@]3(O)C(O)=C1C2=O — IC50 (Mycobacteroides abscessus; microbial growth, resazurin; ATCC19977): < 1 µg/mL
